{"data": "Measured values pooled from the literature", "organism": "Mycolicibacterium smegmatis", "observed": "microbial growth"}
{"SMILES": "CC(C)=CCC/C(C)=C/CNCCNC1C2CC3CC(C2)CC1C3 (stereo not drawn)", "conditions": "48 h", "quantity": "IC50", "value": "2.5 µM"}
{"SMILES": "CC(C)=CCC/C(C)=C/C(=O)O", "conditions": "48 h", "quantity": "IC50", "value": "> 500 µM"}
{"SMILES": "COc1c(N2C[C@@H]3CCCN[C@@H]3C2)c(F)cc2c(=O)c(C(=O)O)cn(C3CC3)c12", "system": "ATCC14468", "quantity": "MIC90", "value": "0.12 µg/mL"}
{"SMILES": "Cc1cc(N)c2ccccc2[n+]1CCCCCCCCCC[n+]1c(C)cc(N)c2ccccc21", "test": "disc diffusion", "conditions": "50 µg/disc", "quantity": "inhibition zone", "value": "18 mm"}
{"SMILES": "Cc1nc2sc3ccccc3n2c1C(=O)N1CCN(Cc2cn(-c3cccc([N+](=O)[O-])c3)nn2)CC1", "conditions": "72 h", "quantity": "IC50", "value": "44.1 µM"}
{"SMILES": "CCCCOc1ccc(-c2c[nH]c(N)n2)cc1", "system": "ATCC700084 MC^2155", "conditions": "48 h", "quantity": "MIC", "value": "> 200 µM"}
{"SMILES": "Cc1nc2sccn2c1C(=O)N1CCN(CCn2cc(CSc3nc4ccccc4[nH]3)nn2)CC1", "conditions": "72 h", "quantity": "IC50", "value": "16.4 µM"}
{"SMILES": "COCCOc1ccc(-c2c[nH]c(N)n2)cc1", "system": "ATCC700084 MC^2155", "conditions": "48 h", "quantity": "MIC", "value": "> 200 µM"}
{"SMILES": "Cc1ccc(-n2cc(CN3CCN(C(=O)c4c(C)nc5sc6ccccc6n45)CC3)nn2)cc1C", "conditions": "72 h", "quantity": "IC50", "value": "5.7 µM"}
{"SMILES": "CCCCCc1ccc(-c2c[nH]c(N)n2)cc1", "system": "ATCC700084 MC^2155", "conditions": "48 h", "quantity": "MIC", "value": "200 µM"}
{"SMILES": "O=C(N[C@H](CO)[C@H](O)c1ccc([N+](=O)[O-])cc1)C(Cl)Cl", "system": "ATCC14468", "quantity": "MIC90", "value": "125 µg/mL"}
{"SMILES": "CCCCCCCCCc1cn(CCN2CCN(C(=O)c3c(C)nc4sccn34)CC2)nn1", "conditions": "72 h", "quantity": "IC50", "value": "28.2 µM"}
